Laboratory results: ChEMBL document CHEMBL1139374, “Multivalent scaffolds for affinity maturation of small molecule cell surface binders and their application to prostate tumor targeting” (J Med Chem, 2009)
Active and inactive are the calls of the source. The rule behind the calls is not given here.

What was measured:
[1] = biological target: T1, Glutamate carboxypeptidase 2 (Homo sapiens, UniProt Q04609); assay: Binding affinity to PSMA in human LNCaP cells assessed as cell surface binding in Tris-buffered saline buffer; assay type: cell-based
Procedure, shortened: (§1)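 Cells washed twice in ice-cold TBS pH 7.4, then held 20 min at 4°C with 0.02 MBq 99mTc-labeled tracer, with or without test compound, in TBS, PBS or 100% calf serum. Washed three times in TBS, gamma-counted, affinity taken from curve fit; mean ± S.D.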

[2] = biological target: T1, Glutamate carboxypeptidase 2; assay: Binding affinity to PSMA in human LNCaP cells assessed as cell surface binding in presence of 100% calf serum; assay type: cell-based
Procedure, shortened: as §1, with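 “Live-cell homologous competition; cells grown in RPMI 1640 with 10% FBS at 37°C and 5% CO2. Cells” for “Cells”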

[3] = biological target: T1, Glutamate carboxypeptidase 2; assay: Binding affinity to PSMA in human LNCaP cells assessed as cell surface binding in phosphate-buffered saline buffer; assay type: cell-based
Procedure, shortened: as §1, with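 “Live-cell homologous competition; cells grown in RPMI 1640 with 10% FBS at 37°C and 5% CO2. Cells” for “Cells”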

[4] = biological target: T1, Glutamate carboxypeptidase 2; assay: Binding affinity to PSMA in human PC3 cells assessed as cell surface binding in Tris-buffered saline buffer; assay type: cell-based; conditions: for Activity: PC-3; procedure, shortened: as §1
[5] = biological target: T1, Glutamate carboxypeptidase 2; assay: Binding affinity to PSMA in living human LNCaP cells assessed as cell surface binding at 2 uM in presence of 100% calf serum by NIR fluorescence imaging; assay type: cell-based
Procedure, shortened: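 Exponentially growing LNCaP cells at 75% confluence on glass coverslips, exposed to 2 μM compound in 0.2 mL 100% calf serum for 20 min at room temperature. Washed three times in serum, fixed in 2% paraformaldehyde 10 min, permeabilized with PBS-0.1% Tween-20 and mounted. Phase-contrast and NIR images taken on a four-channel NIR fluorescence microscope at identical exposure and normalization.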
Target sequence in this assay (Q04609 whole entry, looked up): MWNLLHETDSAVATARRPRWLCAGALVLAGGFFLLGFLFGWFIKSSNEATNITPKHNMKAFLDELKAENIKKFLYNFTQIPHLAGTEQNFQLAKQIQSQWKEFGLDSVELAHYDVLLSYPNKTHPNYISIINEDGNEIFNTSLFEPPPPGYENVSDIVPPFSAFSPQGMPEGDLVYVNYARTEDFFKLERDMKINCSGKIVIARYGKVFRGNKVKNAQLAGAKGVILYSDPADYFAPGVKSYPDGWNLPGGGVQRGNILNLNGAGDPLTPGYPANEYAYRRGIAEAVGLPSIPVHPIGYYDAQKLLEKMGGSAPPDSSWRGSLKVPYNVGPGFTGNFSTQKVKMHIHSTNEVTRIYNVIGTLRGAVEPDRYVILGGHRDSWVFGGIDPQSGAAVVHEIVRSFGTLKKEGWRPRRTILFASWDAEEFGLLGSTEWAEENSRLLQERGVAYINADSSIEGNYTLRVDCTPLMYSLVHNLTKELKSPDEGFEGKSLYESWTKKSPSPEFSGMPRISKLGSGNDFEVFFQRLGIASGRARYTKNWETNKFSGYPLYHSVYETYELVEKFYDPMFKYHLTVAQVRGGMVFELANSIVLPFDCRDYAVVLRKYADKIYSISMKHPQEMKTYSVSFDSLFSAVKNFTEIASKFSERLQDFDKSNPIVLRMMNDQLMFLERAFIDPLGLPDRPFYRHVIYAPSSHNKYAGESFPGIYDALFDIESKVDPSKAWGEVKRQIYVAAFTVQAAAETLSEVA

[6] = biological target: T1, Glutamate carboxypeptidase 2; assay: Binding affinity to PSMA in human PC3 cells assessed as cell surface binding in phosphate-buffered saline buffer; assay type: cell-based
Procedure, shortened: as §1, with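 “Live-cell homologous competition; cells grown in RPMI 1640 with 10% FBS at 37°C and 5% CO2. Cells” for “Cells”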

[7] = biological target: T1, Glutamate carboxypeptidase 2; assay: Binding affinity to PSMA in human PC3 cells assessed as cell surface binding in presence of 100% calf serum; assay type: cell-based, PC-3
Procedure, shortened: as §1, with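 “Live-cell homologous competition; cells grown in RPMI 1640 with 10% FBS at 37°C and 5% CO2. Cells” for “Cells”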
Target sequence in this assay (Q04609 whole entry): as the sequence (Q04609 whole entry, looked up) above

Structure (SMILES)	Kd [1]	Activity [2]	Activity [1]	Activity [4]	Kd [3]	other results
CC1(C)C(/C=C/C2=C(Oc3ccc(S(=O)(=O)O)cc3)C(=C/C=C3/N(CCCCS(=O)(=O)O)c4ccc(S(=O)(=O)[O-])cc4C3(C)C)/CCC2)=[N+](CCCCCC(=O)NCCCCCC(=O)NC23CC4(CCC=O)CC(CCC=O)(CC(CCC(=O)N[C@@H](CCP(=O)(O)CC(CCC(=O)O)C(=O)O)C(=O)O)(C4)C2)C3)c2ccc(S(=O)(=O)O)cc21 (stereo partly specified)	5.4 nM					
N[C@@H](CCP(=O)(O)CC(CCC(=O)O)C(=O)O)C(=O)O (stereo partly specified)	10.5 nM	inactive				Activity [3]: inactive
CC1(C)C(/C=C/C2=C(Oc3ccc(S(=O)(=O)[O-])cc3)C(=C/C=C3/N(CCCCS(=O)(=O)O)c4ccccc4C3(C)C)/CCC2)=[N+](CCCCCC(=O)O)c2ccccc21			inactive	inactive		Activity [5]: 100%
CC1(C)C(/C=C/C2=C(Oc3ccc(S(=O)(=O)O)cc3)C(=C/C=C3/N(CCCCS(=O)(=O)O)c4ccc(S(=O)(=O)O)cc4C3(C)C)/CCC2)=[N+](CCCCCC(=O)NCCCCCC(=O)NC23CC4(CCC=O)CC(CCC=O)(CC(CCC(=O)N[C@@H](CCP(=O)(O)CC(CCC(=O)O)C(=O)O)C(=O)O)(C4)C2)C3)c2ccc(S(=O)(=O)[O-])cc21 (stereo partly specified)		inactive				Activity [3]: inactive
CC1(C)C(/C=C/C2=C(Oc3ccc(S(=O)(=O)[O-])cc3)C(=C/C=C3\N(CCCCS(=O)(=O)O)c4ccccc4C3(C)C)/CCC2)=[N+](CCCCCC(=O)NC23CC4(CCC(=O)O)CC(CCC(=O)O)(CC(CCC(=O)O)(C4)C2)C3)c2ccccc21			inactive	inactive		
CC1(C)C(/C=C/C2=C(Oc3ccc(S(=O)(=O)[O-])cc3)C(=C/C=C3/Nc4ccccc4C3(C)C)/CCC2)=[N+](CCCCCC(=O)NC23CC4(CCC(=O)N[C@@H](CCP(=O)(O)CC(CCC(=O)O)C(=O)O)C(=O)O)CC(CCC(=O)N[C@@H](CCP(=O)(O)CC(CCC(=O)O)C(=O)O)C(=O)O)(CC(CCC(=O)N[C@@H](CCP(=O)(O)CC(CCC(=O)O)C(=O)O)C(=O)O)(C4)C2)C3)c2ccccc21 (stereo partly specified)	0.2 nM				0.3 nM	Activity [5]: 100%; Kd [2]: 0.3 nM
CC1(C)C(/C=C/C2=C(Oc3ccc(S(=O)(=O)O)cc3)C(=C/C=C3/N(CCCCS(=O)(=O)O)c4ccc(S(=O)(=O)O)cc4C3(C)C)/CCC2)=[N+](CCCCCC(=O)NCCCCCC(=O)NC23CC4(CCC(=O)N[C@@H](CCP(=O)(O)CC(CCC(=O)O)C(=O)O)C(=O)O)CC(CCC(=O)N[C@@H](CCP(=O)(O)CC(CCC(=O)O)C(=O)O)C(=O)O)(CC(CCC(=O)N[C@@H](CCP(=O)(O)CC(CCC(=O)O)C(=O)O)C(=O)O)(C4)C2)C3)c2ccc(S(=O)(=O)[O-])cc21 (stereo partly specified)	0.5 nM	0.4 nM			0.5 nM	
NC12CC3(CCC(=O)O)CC(CCC(=O)O)(C1)CC(CCC(=O)O)(C2)C3			inactive	inactive		Activity ([6]; PC-3): inactive; Activity [3]: inactive
CC1(C)C(/C=C/C2=C(Oc3ccc(S(=O)(=O)O)cc3)C(=C/C=C3/N(CCCCS(=O)(=O)O)c4ccc(S(=O)(=O)[O-])cc4C3(C)C)/CCC2)=[N+](CCCCCC(=O)NCCCCCC(=O)NC23CC4(CCC=O)CC(CCC(=O)N[C@@H](CCP(=O)(O)CC(CCC(=O)O)C(=O)O)C(=O)O)(CC(CCC(=O)N[C@@H](CCP(=O)(O)CC(CCC(=O)O)C(=O)O)C(=O)O)(C4)C2)C3)c2ccc(S(=O)(=O)O)cc21 (stereo partly specified)	1.3 nM				1.9 nM	Kd [2]: 1.7 nM
CC1(C)C(C=CC2=C(Oc3ccc(S(=O)(=O)O)cc3)/C(=C/C=C3/N(CCCCCC(=O)N[C@@H](CCP(=O)(O)CC(CCC(=O)O)C(=O)O)C(=O)O)c4ccc(S(=O)(=O)[O-])cc4C3(C)C)CCC2)=[N+](CCCCS(=O)(=O)O)c2ccc(S(=O)(=O)O)cc21 (stereo partly specified)	3.6 nM					
CC(C)(C)OC(=O)NCCCCCC(=O)NC12CC3(CCC(=O)N[C@@H](CCP(=O)(O)CC(CCC(=O)O)C(=O)O)C(=O)O)CC(CCC(=O)N[C@@H](CCP(=O)(O)CC(CCC(=O)O)C(=O)O)C(=O)O)(CC(CCC(=O)N[C@@H](CCP(=O)(O)CC(CCC(=O)O)C(=O)O)C(=O)O)(C3)C1)C2 (stereo partly specified)	0.4 nM				0.5 nM	Kd [2]: 0.7 nM
CC1(C)C(/C=C/C2=C(Oc3ccc(S(=O)(=O)O)cc3)C(=C/C=C3/N(CCCCS(=O)(=O)O)c4ccc(S(=O)(=O)O)cc4C3(C)C)/CCC2)=[N+](CCCCCC(=O)N[C@@H](CCP(=O)(O)CC(CCC(=O)O)C(=O)O)C(=O)O)c2ccc(S(=O)(=O)[O-])cc21 (stereo partly specified)		inactive				Activity [3]: inactive
CC1(C)C(/C=C/C2=C(Oc3ccc(S(=O)(=O)O)cc3)C(=C/C=C3/N(CCCCS(=O)(=O)O)c4ccc(S(=O)(=O)O)cc4C3(C)C)/CCC2)=[N+](CCCCCC(=O)NCCCCCC(=O)NC23CC4(CCC(=O)O)CC(CCC(=O)O)(CC(CCC(=O)O)(C4)C2)C3)c2ccc(S(=O)(=O)[O-])cc21			inactive	inactive		
CC(C)(C)OC(=O)NC12CC3(CCC(=O)N[C@@H](CCP(=O)(O)CC(CCC(=O)O)C(=O)O)C(=O)O)CC(CCC(=O)N[C@@H](CCP(=O)(O)CC(CCC(=O)O)C(=O)O)C(=O)O)(CC(CCC(=O)N[C@@H](CCP(=O)(O)CC(CCC(=O)O)C(=O)O)C(=O)O)(C3)C1)C2 (stereo partly specified)	0.6 nM	0.9 nM			0.8 nM	Kd [6]: 0.3 nM; Kd [4]: 0.2 nM; Kd [7]: 0.6 nM
CC1(C)C(/C=C/C2=C(Oc3ccc(S(=O)(=O)O)cc3)C(=C/C=C3/N(CCCCS(=O)(=O)O)c4ccc(S(=O)(=O)O)cc4C3(C)C)/CCC2)=[N+](CCCCCC(=O)O)c2ccc(S(=O)(=O)[O-])cc21			inactive	inactive		
